We go through five molecules from ChEMBL document CHEMBL1806494, “Synthesis and biological evaluation of potential 5-HT(7) receptor PET radiotracers” (Eur J Med Chem, 2011).

Activity calls are given as the source filed them. The calls are words filed in the database; no cut-off is given here.

Usually Ki stands for the dissociation constant of the complex between target and ligand, obtained from inhibition or displacement. Read a high Ki as weaker binding.

Assay [1] has as its target T1, 5-hydroxytryptamine receptor 7 (Homo sapiens, UniProt P34969). Briefly: Binding affinity to 5HT7 receptor.
In assay [2] the target is 5-hydroxytryptamine receptor 6 (Homo sapiens) (UniProt P50406). Briefly: Binding affinity to recombinant human 5HT6 receptor expressed in CHO cells by competitive binding assay. Type of assay: cell-based. The method in brief:
(§1)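 Cell-based functional assay on human recombinant receptors expressed in CHO cells. Test compound inhibition of the control specific agonist response was measured over a concentration range. Concentration-response curves were built from mean replicate values and fitted with the Hill equation by non-linear regression to give IC50, reported as KB.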

Assay [3] deals with T2, 5-hydroxytryptamine receptor 1A (Homo sapiens) (UniProt P08908).
T2 sequence (whole entry): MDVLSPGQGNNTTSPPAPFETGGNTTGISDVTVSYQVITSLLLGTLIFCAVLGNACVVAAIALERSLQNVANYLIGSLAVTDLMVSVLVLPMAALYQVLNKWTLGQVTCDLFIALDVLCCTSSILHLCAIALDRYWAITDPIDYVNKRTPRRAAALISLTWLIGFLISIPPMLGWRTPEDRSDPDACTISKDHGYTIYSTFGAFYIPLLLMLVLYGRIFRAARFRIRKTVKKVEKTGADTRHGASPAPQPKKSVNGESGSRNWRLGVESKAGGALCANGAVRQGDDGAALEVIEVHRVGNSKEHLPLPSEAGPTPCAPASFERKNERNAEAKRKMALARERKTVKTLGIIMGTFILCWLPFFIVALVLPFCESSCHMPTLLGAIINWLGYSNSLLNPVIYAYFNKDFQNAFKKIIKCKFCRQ
Put plainly: Binding affinity to recombinant human 5HT1A receptor expressed in CHO cells by competitive binding assay. Type of assay: cell-based. The method in brief:
as §1

The target in assay [4] is 5-hydroxytryptamine receptor 7 (Rattus norvegicus) (UniProt P32305). Briefly: Binding affinity to 5HT7 receptor in Sprague-Dawley rat hippocampus at 1 uCi/ml after 20 mins by semi-quantitative autoradiography in presence of 10 to 100 nM of 5HT7 receptor antagonist SB269970. As to conditions: tested as the 18F-labelled form. Format: tissue-based. The method in brief:
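Coronal rat brain sections (30 µm, cut through hippocampus and cerebellum, stored at -80 °C) brought to ambient temperature, incubated 20 min in Tris phosphate-buffered saline (138 mM NaCl, 2.7 mM KCl, pH 7.6) with 37 kBq/ml [18F]radiotracer, alone or with SB269970 (10 nM, 100 nM or 1 µM). Rinsed 90 s in cold buffer (4 °C), then 90 s in cold water, dried, and exposed to a phosphor imaging plate for 60 min. Hippocampal binding read semi-quantitatively, in triplicate.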

The target of assay [5] is T1, 5-hydroxytryptamine receptor 7. Briefly: Binding affinity to recombinant human 5HT7 receptor expressed in CHO cells by competitive binding assay. Type of assay: cell-based. The method in brief:
as §1

Chain of 5-hydroxytryptamine receptor 6 (Homo sapiens) (P50406 whole entry): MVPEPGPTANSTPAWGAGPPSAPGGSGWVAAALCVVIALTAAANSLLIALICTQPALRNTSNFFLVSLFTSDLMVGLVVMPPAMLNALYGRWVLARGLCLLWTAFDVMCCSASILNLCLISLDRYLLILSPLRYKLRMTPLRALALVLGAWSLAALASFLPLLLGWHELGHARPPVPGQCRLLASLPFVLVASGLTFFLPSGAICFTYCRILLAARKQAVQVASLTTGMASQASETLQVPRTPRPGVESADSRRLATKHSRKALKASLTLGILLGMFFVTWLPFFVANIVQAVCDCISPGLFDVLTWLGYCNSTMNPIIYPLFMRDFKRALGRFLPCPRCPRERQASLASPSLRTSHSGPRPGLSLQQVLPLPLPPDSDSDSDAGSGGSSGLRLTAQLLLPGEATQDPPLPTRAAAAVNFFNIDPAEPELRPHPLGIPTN
T1 sequence (P34969 whole entry): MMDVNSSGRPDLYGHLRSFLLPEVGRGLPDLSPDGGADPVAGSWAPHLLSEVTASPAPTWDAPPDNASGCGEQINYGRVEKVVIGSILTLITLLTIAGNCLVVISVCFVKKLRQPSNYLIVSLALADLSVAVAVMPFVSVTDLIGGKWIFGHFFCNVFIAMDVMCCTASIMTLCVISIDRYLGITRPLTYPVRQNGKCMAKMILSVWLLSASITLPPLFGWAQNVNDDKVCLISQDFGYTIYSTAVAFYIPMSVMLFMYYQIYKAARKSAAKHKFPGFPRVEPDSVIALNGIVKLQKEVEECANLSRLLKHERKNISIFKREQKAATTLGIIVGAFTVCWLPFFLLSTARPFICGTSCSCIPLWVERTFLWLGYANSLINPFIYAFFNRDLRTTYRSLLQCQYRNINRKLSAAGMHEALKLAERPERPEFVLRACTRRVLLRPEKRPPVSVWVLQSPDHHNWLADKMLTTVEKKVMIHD
Chain of 5-hydroxytryptamine receptor 7 (Rattus norvegicus) (P32305 whole entry): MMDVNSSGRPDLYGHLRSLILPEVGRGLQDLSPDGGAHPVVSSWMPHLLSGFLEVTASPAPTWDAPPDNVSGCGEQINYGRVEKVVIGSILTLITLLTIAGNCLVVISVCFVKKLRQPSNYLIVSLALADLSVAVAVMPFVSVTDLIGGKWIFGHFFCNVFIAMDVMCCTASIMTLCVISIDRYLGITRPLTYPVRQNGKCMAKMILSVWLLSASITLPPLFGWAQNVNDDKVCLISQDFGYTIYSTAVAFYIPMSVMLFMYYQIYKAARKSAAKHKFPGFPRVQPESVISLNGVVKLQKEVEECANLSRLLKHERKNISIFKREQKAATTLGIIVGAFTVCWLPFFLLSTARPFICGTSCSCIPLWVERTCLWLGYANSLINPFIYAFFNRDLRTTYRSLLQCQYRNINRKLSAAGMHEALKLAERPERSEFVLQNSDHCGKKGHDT

In turn, `[11CH3]N1C(=O)C2(CCCCN3CCc4sccc4C3)CCCc3cccc1c32` (configuration not stated) gave a Ki in assay [1] of 9.7 nM.

In the case of `CC1CCN(CC[C@H]2CCCN2S(=O)(=O)c2ccc(F)cc2)CC1`, the Kb in assay [2] is > 10000 nM; in assay [3], > 10000 nM; in assay [5], 14 nM. In assay [4], the result was inactive.

Consider `CC1CCN(CC[C@H]2CCCN2S(=O)(=O)c2ccccc2F)CC1`, for which the Kb in assay [2] is > 10000 nM; in assay [3], > 10000 nM; in assay [5] it was 8.4 nM. For the same molecule, the outcome in assay [4] was inactive.

As to `COc1ccccc1N1CCN(CC[C@H]2CCCN2S(=O)(=O)c2ccc(F)cc2)CC1`, the Kb in assay [2] was > 10000 nM; in assay [3], > 10000 nM; in assay [5], 4.8 nM. The result in assay [4] was Active.

With `COc1ccccc1N1CCN(CC[C@H]2CCCN2S(=O)(=O)c2ccccc2F)CC1`, the Kb was > 10000 nM in assay [2], > 10000 nM in assay [3] and 1.6 nM in assay [5]. Moreover, the outcome in assay [4] was Active.
